Legend:
[1] = DPPH free radical scavenging; type: biochemical; settings: read-out: DPPH scavenging activity IC50; stable DPPH radical; mean ± SE, n = 3
In short: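 Radical-scavenging capacity of the test compounds toward DPPH was measured by a modified Zheleva-Dimitrova procedure. Scavenging activity was recorded and IC50 values were derived from it. Data are mean ± SE, n = 3.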

HepG2 cell line = assay: MTT assay, HepG2; type: cell-based; settings: for antitumor effect (in words): HepG2, MTT assay, compared to DOX
MCF-7 cell line = assay: MTT assay, MCF-7; type: cell-based; settings: for antitumor effect (in words): MCF-7, MTT assay, compared to DOX
HCT-116 cell line = assay: MTT assay, HCT-116; type: cell-based; settings: for antitumor effect (in words): HCT-116, MTT assay, compared to DOX
[2] = system: WI-38 normal cells (human lung fibroblast); assay: MTT assay, WI-38 normal cells; type: cell-based

SMILES | IC50 [1] [µM] | IC50 (HepG2 cell line; Homo sapiens, HepG2) [µM] | IC50 (MCF-7 cell line; Homo sapiens, MCF7) [µM] | IC50 (HCT-116 cell line; Homo sapiens, HCT-116) [µM] | antitumor effect (in words) (HepG2 cell line) | antitumor effect (in words) (MCF-7 cell line) | antitumor effect (in words) (HCT-116 cell line) | cytotoxic effect on normal cells (in words) [2]
NC1=NN(c2ccccc2)C(=O)C1/N=N/c1ccc(C(=O)/C=C/C=C/c2ccccc2)cc1 (stereo not drawn) [Compound 3g, 5-Amino-2-phenyl-4-((E)-(4-((2E,4E)-5-phenylpenta-2,4-dienoyl)phenyl)diazenyl)-2,4-dihydro-3H-pyrazol-3-one] | 73.63 ± 0.39 | – | – | – | weak effect | weak effect | weak effect | –
COc1cc(/C=C/C(=O)c2ccc(/N=N/C3C(=O)N(c4ccccc4)N=C3N)cc2)ccc1O (stereo not drawn) [Compound 3b, 5-Amino-4-((E)-(4-((E)-3-(4-hydroxy-3-methoxyphenyl)acryloyl)phenyl)diazenyl)-2-phenyl-2,4-dihydro-3H-pyrazol-3-one] | 19.95 ± 0.14 | 5.03 ± 0.4 | 3.92 ± 0.2 | 6.34 ± 0.5 | – | – | – | safe toxic profile on normal cells
NC1=NN(c2ccccc2)C(=O)C1/N=N/c1ccc(C(=O)/C=C/c2ccc(O)cc2)cc1 (stereo not drawn) [Compound 3c, 5-Amino-4-((E)-(4-((E)-3-(4-hydroxyphenyl)acryloyl)phenyl)diazenyl)-2-phenyl-2,4-dihydro-3H-pyrazol-3-one] | 94.18 ± 0.45 | – | – | – | weak effect | weak effect | weak effect | –
O=C1O[C@H]([C@@H](O)CO)C(O)=C1O [L-ascorbic acid, reference compound] | 16.81 ± 0.1 | – | – | – | – | – | – | –

The next lines start with results.

IC50 [1] [µM] | IC50 (HepG2 cell line; Homo sapiens, HepG2) [µM] | IC50 (MCF-7 cell line; Homo sapiens, MCF7) [µM] | IC50 (HCT-116 cell line; Homo sapiens, HCT-116) [µM] | SMILES | antitumor effect (in words) (HepG2 cell line) | antitumor effect (in words) (MCF-7 cell line) | antitumor effect (in words) (HCT-116 cell line) | cytotoxic effect on normal cells (in words) [2]
21.4 ± 0.17 | – | – | – | NC1=NN(c2ccccc2)C(=O)C1/N=N/c1ccc(C(=O)C=Cc2ccccc2)cc1 (stereo not drawn) [Compound 3a, 5-Amino-4-((E)-(4-cinnamoylphenyl)diazenyl)-2-phenyl-2,4-dihydro-3H-pyrazol-3-one] | impressive antitumor effects | impressive antitumor effects | impressive antitumor effects | –
27.25 ± 0.19 | – | – | – | NC1=NN(c2ccccc2)C(=O)C1/N=N/c1ccc(C(=O)C=Cc2ccco2)cc1 (stereo not drawn) [Compound 3f, (E)-3-Amino-4-((4-(3-(furan-2-yl)acryloyl)phenyl)diazenyl)-1-phenyl-1H-pyrazol-5(4H)-one] | impressive antitumor effects | impressive antitumor effects | impressive antitumor effects | –
32.79 ± 0.21 | – | – | – | CN(C)c1ccc(/C=C/C(=O)c2ccc(/N=N\C3C(=O)N(c4ccccc4)N=C3N)cc2)cc1 (stereo not drawn) [Compound 3e, 5-Amino-4-((Z)-(4-((E)-3-(4-(dimethylamino)phenyl)acryloyl)phenyl)diazenyl)-2-phenyl-2,4-dihydro-3H-pyrazol-3-one] | moderate effect | moderate effect | moderate effect | –
48.59 ± 0.28 | – | – | – | NC1=NN(c2ccccc2)C(=O)C1/N=N/c1ccc(C(=O)/C=C/c2ccccc2O)cc1 (stereo not drawn) [Compound 3d, 5-Amino-4-((E)-(4-((E)-3-(2-hydroxyphenyl)acryloyl)phenyl)diazenyl)-2-phenyl-2,4-dihydro-3H-pyrazol-3-one] | moderate effect | moderate effect | moderate effect | –
